For three compounds, inhibition results are on record in ChEMBL document CHEMBL1157789, “Design, synthesis and SAR of phenylamino-substituted 5,11-dihydro-dibenzo[a,d]cyclohepten-10-ones and 11H-dibenzo[b,f]oxepin-10-ones as p38 MAP kinase inhibitors” (Bioorg Med Chem Lett, 2010).

Each structure is given as a SMILES string. Calls of active or inactive are those of the source. The rule behind the calls is not given here.

Assay [1] deals with T1, Serine/threonine-protein kinase PLK4 (Homo sapiens) (UniProt O00444).
T1 sequence (whole entry): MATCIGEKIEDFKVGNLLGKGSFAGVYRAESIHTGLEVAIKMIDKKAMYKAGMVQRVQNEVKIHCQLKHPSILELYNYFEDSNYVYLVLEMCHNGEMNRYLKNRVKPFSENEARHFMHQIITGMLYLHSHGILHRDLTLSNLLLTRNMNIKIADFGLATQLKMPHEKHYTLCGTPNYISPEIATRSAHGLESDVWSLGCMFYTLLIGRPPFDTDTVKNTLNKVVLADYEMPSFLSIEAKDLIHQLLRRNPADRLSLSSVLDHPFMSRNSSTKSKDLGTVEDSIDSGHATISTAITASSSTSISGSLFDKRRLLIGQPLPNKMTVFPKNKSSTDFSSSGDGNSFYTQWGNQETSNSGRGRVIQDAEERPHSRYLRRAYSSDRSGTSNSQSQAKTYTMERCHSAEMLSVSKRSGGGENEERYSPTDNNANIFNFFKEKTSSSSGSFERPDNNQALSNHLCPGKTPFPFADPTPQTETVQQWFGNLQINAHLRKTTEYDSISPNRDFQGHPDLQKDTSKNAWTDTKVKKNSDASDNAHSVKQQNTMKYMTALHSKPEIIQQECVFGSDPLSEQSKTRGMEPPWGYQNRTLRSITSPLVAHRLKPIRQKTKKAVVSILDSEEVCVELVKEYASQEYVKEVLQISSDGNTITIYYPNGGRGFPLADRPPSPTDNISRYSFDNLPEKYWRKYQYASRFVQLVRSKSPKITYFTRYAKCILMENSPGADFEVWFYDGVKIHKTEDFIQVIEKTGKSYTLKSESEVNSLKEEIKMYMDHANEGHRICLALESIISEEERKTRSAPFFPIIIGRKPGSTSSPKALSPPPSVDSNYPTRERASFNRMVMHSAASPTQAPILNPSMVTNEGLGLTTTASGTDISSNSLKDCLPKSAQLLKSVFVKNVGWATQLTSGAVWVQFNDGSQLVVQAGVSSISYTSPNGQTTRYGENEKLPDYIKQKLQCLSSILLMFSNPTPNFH
Briefly: Inhibition of SAK at 10 uM.

Assay [2] concerns the target Casein kinase II subunit alpha (Homo sapiens) (UniProt P68400). The assay can be described thus: Inhibition of CK2alpha1 at 10 uM.
Assay [3] addresses BDNF/NT-3 growth factors receptor (Homo sapiens) (UniProt Q16620). The assay can be described thus: Inhibition of TRKB at 10 uM.
Assay [4] has as its target Insulin-like growth factor 1 receptor (Homo sapiens) (UniProt P08069). Briefly: Inhibition of IGF1R at 10 uM.
Assay [5] deals with Proto-oncogene tyrosine-protein kinase Src (Homo sapiens) (UniProt P12931). The assay can be described thus: Inhibition of SRC at 10 uM.
Assay [6] has as its target Hepatocyte growth factor receptor (Homo sapiens) (UniProt P08581). Briefly: Inhibition of MET at 10 uM.
For assay [7], the target named is Insulin receptor (Homo sapiens) (UniProt P06213). Briefly: Inhibition of INSR at 10 uM.
Assay [8] addresses Serine/threonine-protein kinase N1 (Homo sapiens) (UniProt Q16512). The assay can be described thus: Inhibition of PRK1 at 10 uM.
For assay [9], the target named is RAC-alpha serine/threonine-protein kinase (Homo sapiens) (UniProt P31749). Briefly: Inhibition of AKT1 at 10 uM.
For assay [10], the system named is Serine/threonine-protein kinase B-raf (Homo sapiens), P15056 [V600E]. Briefly: Inhibition of B-Raf V600E mutant at 10 uM.
For assay [11], the target named is Focal adhesion kinase 1 (Homo sapiens) (UniProt Q05397). The assay can be described thus: Inhibition of FAK at 10 uM.
The target in assay [12] is Vascular endothelial growth factor receptor 2 (Homo sapiens) (UniProt P35968). Briefly: Inhibition of VGFR2 at 10 uM.
Assay [13] concerns the target Serine/threonine-protein kinase PLK1 (Homo sapiens) (UniProt P53350). The assay can be described thus: Inhibition of PLK1 at 10 uM.
Assay [14] in a line: Inhibition of p38 assessed as rate of ATF-2 phosphorylation at 10 uM by immunosorbent non-radioactive enzyme assay. A digest of the protocol: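 p38α MAP kinase ELISA-type (immunosorbent, non-radioactive) assay. Enzyme was incubated with ATP at 100 µM, ATF-2 as substrate, and test compound at 10^-5 to 10^-8 M. Activity was read as the rate of ATF-2 phosphorylation. SB203580 served as the reference inhibitor.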

In assay [15] the target is T2, NUAK family SNF1-like kinase 1 (Homo sapiens) (UniProt O60285).
T2 sequence (whole entry): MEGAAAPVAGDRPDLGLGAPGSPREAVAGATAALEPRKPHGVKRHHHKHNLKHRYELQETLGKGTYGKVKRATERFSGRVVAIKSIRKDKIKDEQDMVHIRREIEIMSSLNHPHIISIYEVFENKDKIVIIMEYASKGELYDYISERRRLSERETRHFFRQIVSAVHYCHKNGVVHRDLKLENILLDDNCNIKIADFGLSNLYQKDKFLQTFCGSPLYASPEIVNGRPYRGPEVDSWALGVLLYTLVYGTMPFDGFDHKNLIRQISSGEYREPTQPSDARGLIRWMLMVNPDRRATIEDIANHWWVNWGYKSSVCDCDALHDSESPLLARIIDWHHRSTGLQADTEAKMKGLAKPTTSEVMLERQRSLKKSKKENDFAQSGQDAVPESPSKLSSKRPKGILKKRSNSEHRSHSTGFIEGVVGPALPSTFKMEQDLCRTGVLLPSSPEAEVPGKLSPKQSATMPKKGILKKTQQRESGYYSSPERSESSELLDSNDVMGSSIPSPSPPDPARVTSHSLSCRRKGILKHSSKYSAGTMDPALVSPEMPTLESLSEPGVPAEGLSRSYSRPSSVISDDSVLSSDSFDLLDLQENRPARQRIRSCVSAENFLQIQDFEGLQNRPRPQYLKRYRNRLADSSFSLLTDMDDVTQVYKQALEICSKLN
Briefly: Inhibition of ARK5 at 10 uM.

In assay [16] the target is Aurora kinase B (Homo sapiens) (UniProt Q96GD4). The assay can be described thus: Inhibition of Aurora B at 10 uM.
The target of assay [17] is Tyrosine-protein kinase receptor UFO (Homo sapiens) (UniProt P30530). The assay can be described thus: Inhibition of AXL at 10 uM.
Chain of Tyrosine-protein kinase receptor UFO (Homo sapiens) (P30530 whole entry): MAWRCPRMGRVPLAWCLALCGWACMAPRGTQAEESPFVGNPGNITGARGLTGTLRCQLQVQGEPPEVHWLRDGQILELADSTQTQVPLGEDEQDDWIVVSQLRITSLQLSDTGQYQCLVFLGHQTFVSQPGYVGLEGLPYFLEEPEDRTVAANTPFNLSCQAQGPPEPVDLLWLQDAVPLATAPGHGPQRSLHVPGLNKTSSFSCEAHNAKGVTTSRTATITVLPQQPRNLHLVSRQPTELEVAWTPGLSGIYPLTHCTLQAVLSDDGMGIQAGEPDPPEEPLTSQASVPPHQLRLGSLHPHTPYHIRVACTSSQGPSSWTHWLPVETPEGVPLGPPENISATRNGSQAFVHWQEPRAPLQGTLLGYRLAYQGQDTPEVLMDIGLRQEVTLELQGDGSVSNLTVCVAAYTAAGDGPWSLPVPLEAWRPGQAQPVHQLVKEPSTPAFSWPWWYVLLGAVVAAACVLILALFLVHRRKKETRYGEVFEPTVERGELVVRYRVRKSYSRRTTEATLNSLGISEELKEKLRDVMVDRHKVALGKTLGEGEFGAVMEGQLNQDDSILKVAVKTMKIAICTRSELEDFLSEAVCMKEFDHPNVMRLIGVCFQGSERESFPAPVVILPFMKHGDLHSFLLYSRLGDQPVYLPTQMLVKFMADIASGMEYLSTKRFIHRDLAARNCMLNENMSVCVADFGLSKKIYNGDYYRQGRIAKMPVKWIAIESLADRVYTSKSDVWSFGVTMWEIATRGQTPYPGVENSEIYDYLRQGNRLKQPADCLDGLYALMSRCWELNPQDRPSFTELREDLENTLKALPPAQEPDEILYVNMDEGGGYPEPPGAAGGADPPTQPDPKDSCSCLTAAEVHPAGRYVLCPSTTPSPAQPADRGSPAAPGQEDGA

Chain of Proto-oncogene tyrosine-protein kinase Src (Homo sapiens) (P12931 2-536 limits assumed): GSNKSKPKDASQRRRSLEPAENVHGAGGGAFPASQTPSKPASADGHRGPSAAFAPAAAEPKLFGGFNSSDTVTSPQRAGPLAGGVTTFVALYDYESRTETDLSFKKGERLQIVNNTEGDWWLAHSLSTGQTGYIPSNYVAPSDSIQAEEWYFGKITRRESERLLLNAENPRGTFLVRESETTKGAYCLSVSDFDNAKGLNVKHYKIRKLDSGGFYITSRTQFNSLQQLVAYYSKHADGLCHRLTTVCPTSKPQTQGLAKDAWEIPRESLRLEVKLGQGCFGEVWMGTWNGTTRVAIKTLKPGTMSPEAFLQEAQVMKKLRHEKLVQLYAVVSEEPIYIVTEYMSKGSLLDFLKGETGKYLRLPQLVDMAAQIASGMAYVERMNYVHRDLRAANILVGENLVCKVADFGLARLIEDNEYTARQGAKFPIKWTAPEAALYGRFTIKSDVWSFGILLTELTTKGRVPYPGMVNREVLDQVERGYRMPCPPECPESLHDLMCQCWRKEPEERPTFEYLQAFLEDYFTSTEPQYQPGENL
Chain of RAC-alpha serine/threonine-protein kinase (Homo sapiens) (P31749 whole entry): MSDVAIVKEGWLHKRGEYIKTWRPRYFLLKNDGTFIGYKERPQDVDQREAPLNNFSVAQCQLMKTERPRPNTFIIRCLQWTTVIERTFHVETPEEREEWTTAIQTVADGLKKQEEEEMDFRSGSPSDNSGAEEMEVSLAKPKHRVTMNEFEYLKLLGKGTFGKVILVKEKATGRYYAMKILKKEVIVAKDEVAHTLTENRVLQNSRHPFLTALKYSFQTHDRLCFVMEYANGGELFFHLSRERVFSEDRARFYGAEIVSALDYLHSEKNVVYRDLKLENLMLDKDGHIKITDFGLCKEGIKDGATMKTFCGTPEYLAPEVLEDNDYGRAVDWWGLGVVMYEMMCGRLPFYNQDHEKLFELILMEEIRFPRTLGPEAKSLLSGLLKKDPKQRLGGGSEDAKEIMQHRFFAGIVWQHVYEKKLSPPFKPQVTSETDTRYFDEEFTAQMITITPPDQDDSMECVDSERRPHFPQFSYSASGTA
Chain of Hepatocyte growth factor receptor (Homo sapiens) (P08581 whole entry): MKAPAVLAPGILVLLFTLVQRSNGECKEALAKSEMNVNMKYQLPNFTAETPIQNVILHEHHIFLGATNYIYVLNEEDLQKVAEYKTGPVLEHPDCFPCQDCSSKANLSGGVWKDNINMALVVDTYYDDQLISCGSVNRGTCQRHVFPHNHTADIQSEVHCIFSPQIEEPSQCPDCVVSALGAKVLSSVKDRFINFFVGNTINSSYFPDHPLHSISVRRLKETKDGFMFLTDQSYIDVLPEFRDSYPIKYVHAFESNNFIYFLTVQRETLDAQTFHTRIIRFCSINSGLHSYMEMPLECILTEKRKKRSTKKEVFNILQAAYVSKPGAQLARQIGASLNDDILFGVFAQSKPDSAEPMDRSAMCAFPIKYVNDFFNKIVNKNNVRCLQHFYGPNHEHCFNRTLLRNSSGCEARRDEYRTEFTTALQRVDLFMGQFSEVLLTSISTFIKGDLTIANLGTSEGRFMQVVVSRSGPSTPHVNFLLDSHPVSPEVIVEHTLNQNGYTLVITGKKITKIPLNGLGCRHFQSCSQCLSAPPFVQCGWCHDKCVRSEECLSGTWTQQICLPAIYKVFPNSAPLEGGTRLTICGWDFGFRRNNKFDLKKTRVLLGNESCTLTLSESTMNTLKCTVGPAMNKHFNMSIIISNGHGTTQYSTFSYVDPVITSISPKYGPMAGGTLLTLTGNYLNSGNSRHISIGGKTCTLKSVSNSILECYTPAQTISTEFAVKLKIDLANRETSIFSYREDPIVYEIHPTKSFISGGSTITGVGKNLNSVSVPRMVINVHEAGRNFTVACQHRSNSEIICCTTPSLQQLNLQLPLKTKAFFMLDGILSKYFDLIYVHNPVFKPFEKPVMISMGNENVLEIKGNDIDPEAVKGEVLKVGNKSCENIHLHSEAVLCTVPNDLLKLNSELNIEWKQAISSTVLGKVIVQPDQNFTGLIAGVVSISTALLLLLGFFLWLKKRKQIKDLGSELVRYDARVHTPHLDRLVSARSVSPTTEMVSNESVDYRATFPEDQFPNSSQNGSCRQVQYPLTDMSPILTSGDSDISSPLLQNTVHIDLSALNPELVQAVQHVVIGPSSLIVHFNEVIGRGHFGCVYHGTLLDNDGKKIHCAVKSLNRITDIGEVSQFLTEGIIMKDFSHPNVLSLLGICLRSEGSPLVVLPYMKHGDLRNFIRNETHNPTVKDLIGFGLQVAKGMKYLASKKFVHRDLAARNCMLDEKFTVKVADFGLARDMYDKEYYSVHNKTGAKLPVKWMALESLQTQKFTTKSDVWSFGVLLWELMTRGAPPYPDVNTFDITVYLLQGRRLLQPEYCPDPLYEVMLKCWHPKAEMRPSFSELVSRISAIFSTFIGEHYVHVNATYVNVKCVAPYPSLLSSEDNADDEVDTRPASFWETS
Chain of BDNF/NT-3 growth factors receptor (Homo sapiens) (Q16620 32-822 limits assumed): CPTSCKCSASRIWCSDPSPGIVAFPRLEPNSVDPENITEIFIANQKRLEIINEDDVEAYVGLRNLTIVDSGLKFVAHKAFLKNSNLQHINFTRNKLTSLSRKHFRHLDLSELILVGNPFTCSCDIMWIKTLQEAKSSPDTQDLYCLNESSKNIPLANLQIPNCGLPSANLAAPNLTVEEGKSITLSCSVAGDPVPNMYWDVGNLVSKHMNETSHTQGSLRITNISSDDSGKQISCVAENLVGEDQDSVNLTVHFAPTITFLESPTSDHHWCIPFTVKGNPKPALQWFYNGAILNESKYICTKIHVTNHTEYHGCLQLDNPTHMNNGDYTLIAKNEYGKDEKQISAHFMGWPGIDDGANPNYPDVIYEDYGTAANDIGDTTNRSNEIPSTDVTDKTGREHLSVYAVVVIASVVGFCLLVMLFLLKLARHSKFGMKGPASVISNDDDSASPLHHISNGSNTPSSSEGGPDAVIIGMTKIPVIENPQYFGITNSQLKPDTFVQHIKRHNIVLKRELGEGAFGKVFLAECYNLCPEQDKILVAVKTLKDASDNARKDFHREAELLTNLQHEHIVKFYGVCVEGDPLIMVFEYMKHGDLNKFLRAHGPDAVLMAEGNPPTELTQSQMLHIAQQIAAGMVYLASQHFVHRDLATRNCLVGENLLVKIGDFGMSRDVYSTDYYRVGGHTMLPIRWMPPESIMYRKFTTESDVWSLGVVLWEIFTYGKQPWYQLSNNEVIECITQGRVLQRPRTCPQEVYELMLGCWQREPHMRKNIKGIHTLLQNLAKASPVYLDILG
Chain of Serine/threonine-protein kinase PLK1 (Homo sapiens) (P53350 whole entry): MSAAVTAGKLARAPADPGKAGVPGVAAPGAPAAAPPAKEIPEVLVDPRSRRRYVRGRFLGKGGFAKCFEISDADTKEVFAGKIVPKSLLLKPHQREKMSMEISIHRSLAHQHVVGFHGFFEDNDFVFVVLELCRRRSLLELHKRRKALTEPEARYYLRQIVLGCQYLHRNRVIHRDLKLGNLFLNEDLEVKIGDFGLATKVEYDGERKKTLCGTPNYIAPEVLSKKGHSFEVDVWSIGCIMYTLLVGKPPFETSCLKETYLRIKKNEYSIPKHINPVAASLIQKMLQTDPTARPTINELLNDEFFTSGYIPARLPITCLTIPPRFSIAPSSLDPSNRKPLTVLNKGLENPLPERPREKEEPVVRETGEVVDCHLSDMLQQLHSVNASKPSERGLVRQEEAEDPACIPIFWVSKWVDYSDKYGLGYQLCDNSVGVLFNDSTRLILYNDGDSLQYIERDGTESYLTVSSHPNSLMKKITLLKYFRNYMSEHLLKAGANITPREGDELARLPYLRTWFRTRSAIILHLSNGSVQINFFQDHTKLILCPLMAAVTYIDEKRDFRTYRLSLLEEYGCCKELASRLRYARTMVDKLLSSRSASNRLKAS
Chain of Aurora kinase B (Homo sapiens) (Q96GD4 whole entry): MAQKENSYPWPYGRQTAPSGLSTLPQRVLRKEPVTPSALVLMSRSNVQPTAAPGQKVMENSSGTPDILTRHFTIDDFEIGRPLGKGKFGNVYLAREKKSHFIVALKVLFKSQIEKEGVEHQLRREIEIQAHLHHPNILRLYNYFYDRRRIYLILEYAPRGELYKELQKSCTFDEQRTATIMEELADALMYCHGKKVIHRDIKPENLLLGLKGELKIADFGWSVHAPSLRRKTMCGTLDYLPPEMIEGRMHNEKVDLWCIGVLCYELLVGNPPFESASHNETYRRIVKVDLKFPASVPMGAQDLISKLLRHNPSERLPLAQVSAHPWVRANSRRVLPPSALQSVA

As for `O=C1Cc2ccccc2Cc2cc(-c3ccccc3)ccc21`, the inhibition entry in [1], in assay [2], in assay [3], in [4], in [5] and in assay [6] was “inactive” throughout. Further, the inhibition entry in [7], in assay [8], in [9], in assay [10], in assay [11] and in assay [12] was “inactive” throughout. For the same compound, the inhibition entry in [13], in assay [15], in [16] and in assay [17] was “inactive” throughout. The inhibition (usually the change of the read-out against control, counted positive when it falls) in assay [14] was determined as 43%.

As to `O=C1Cc2cc(Nc3ccccc3)ccc2Cc2ccccc21`, the inhibition result in assay [1], in assay [2], in assay [3], in assay [4], in assay [5] and in assay [6] was “inactive” throughout. In addition, the inhibition entry in assay [7], in [8], in assay [9], in assay [10], in assay [11] and in assay [12] was “inactive” in each case. Also, the inhibition entry in assay [13], in assay [15], in assay [16] and in [17] was “inactive” in each case. In addition, the inhibition in assay [14] stood at 47%.

For the compound `Nc1ccc(Nc2ccc3c(c2)Cc2ccccc2CC3=O)cc1`, the inhibition entry in assay [1], in assay [2], in assay [3], in assay [4], in assay [5] and in [6] was “inactive” in each case. Moreover, the inhibition entry in assay [7], in assay [8], in assay [9], in assay [10], in assay [11] and in assay [12] was “inactive” in each case. For the same compound, the inhibition entry in assay [13], in assay [15], in assay [16] and in assay [17] was “inactive” in each case. Moreover, the inhibition in [14] is 15%.
